From publication PMC7593347 (International Journal for Parasitology: Drugs and Drug …, 2020)
Where two headings read alike, the source gives them in different places.

Key:
[1] = system: HCT-8 cells; test: Cytotoxicity to HCT-8 cells; assay type: cell-based, human; conditions: read-out: Host cell IC50
[2] = system: C. parvum HNJ-1 strain; test: Initial epigenetic library compound screening for C. parvum; assay type: cell-based, Cryptosporidium parvum; conditions: for inhibition at 5 µM: Cryptosporidium parvum, HCT-8, 48 h, read-out: Parasite inhibition (%) (primary screening); for Parasite inhibition (%) (primary screening): 5 μM, 48 h, HCT-8 cells, vs DMSO, single experiment, single replicate
[3] = system: C. parvum; assay type: cell-based, Cryptosporidium parvum; conditions: for inhibition at 5 µM: Cryptosporidium parvum, HCT-8, 48 h, read-out: Parasite inhibition (%); for Parasite inhibition (%): C. parvum, 5 μM, HCT-8 cells, compound present from inoculation, 48 h
[4] = system: C. parvum; conditions: ref Darkin-Rattray et al., 1996; cited from earlier work
[5] = system: C. parvum; test: C. parvum growth when compound is added after invasion of host cells; assay type: cell-based, Cryptosporidium parvum; conditions: 5 μM added after 3 h invasion, further 45 h, compared with DMSO control
Outline: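 HCT-8 cells (2 × 10^4/well) grown 24 h, infected with 5 × 10^4 HNJ-1 oocysts in RPMI-1640 for 3 h; test compound (5 μM) or DMSO then added for 45 h; nitazoxanide 5 μM as control. Methanol-fixed, BSA-blocked, Sporo-Glo stained; 42 fields/well imaged at 20×, parasites and nuclei counted automatically; relative to DMSO. Triplicate wells, three independent experiments.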

[6] = system: C. parvum; conditions: read-out: IC50 against C. parvum, ref Bessoff et al., 2013, cited from earlier work
[7] = system: acetylated histone H3K9 of C. parvum sporozoites; test: Acetylated histone in extracellular parasites; assay type: cell-based, Cryptosporidium parvum; conditions: Fig. 4A, 10 μM, incubation 30 min
[8] = system: C. parvum; conditions: 100 or 200 mg/kg; ref Theodos et al., 1998; cited from earlier work
[9] = system: T. gondii RH-2F; test: T. gondii growth assay; assay type: cell-based, Toxoplasma gondii; conditions: 5 μM, positive control, HFF cells, 48 h

SMILES | IC50 ([1]; Homo sapiens, HCT-8, 48 h) [µM] | inhibition at 5 µM [2] [%] | inhibition at 5 µM [3] [%] | IC50 ([1]; HCT-8 cells, 48 h) [µM] | Parasite inhibition (%) (primary screening) [2] | Parasite inhibition (%) [3] | further results
CCC(=O)CCCCC[C@@H]1NC(=O)[C@H]2CCCCN2C(=O)[C@H]([C@@H](C)CC)NC(=O)[C@H](Cc2cn(OC)c3ccccc23)NC1=O [Apicidin] | 1.5 ± 0.1 | 83 | 83.5 ± 1.4 | – | – | – | minimum concentration at which all C. parvum growth was inhibited [4]: 45 µM
O=C1c2ccccc2C(=O)c2c(NCCc3ccc(O)cc3)ccc(NCCc3ccc(O)cc3)c21 [BML-266] | – | – | – | 51.2 ± 0.6 | 97 | 64.7 ± 3.9% | –
CC(=O)Nc1ccc(C(=O)Nc2ccccc2N)cc1 [CI-994] | 24.6 ± 2.4 | 88 | -15.7 ± 8.4 | – | – | no effect on growth inhibition | –
CN(C)c1ccc(C(=O)NCCCCCCC(=O)NO)cc1 [M-344] | – | – | – | 2.3 ± 0.2 | 71 | 71.3 ± 1.7% | –
O=Nc1ccc(O)c2ncccc12 [NSC-3852] | – | – | – | 36.7 ± 1 | 88 | 64.4 ± 0.4% | –
O=C(/C=C/C#Cc1cccc(NS(=O)(=O)c2ccccc2)c1)NO [Oxamflatin] | 2.5 ± 0.1 | 100 | 49.8 ± 4 | – | – | – | –
O=C(CCCCCN1C(=O)c2cccc3cccc(c23)C1=O)NO [Scriptaid] | 11.9 ± 1.3 | 10 | 4 ± 5.7 | – | – | did not inhibit the growth | –
CC(/C=C/C(=O)NO)=C\[C@@H](C)C(=O)c1ccc(N(C)C)cc1 [TrichostatinA] | – | – | – | 1.6 ± 0.1 | 76 | 75.7 ± 0.8% | –
CC(=O)Oc1ccccc1C(=O)Nc1ncc([N+](=O)[O-])s1 [nitazoxanide] | – | – | – | – | – | – | relative number of C. parvum [5]: 44.9 ± 7.3%; IC50 [6]: 3.7 µM; IC50 ([6]; listed as Nitazoxanide): ~3.7 µM; Density of bands of H3K9Ac/H3 normalized by the loading control [7]: increased; reduction of the parasite in C. parvum-infected SCID mice [8]: ineffective
CCc1nc(N)nc(N)c1-c1ccc(Cl)cc1 [pyrimethamine] | – | – | – | – | – | – | growth of T. gondii [9]: completely inhibited
